pIC50: −log10 of the molar value. The source made the active and inactive calls. The calls are words filed in the database; no cut-off is given here.
Assays:
[1] = target: T1, Bifunctional epoxide hydrolase 2 (Homo sapiens) (UniProt P34913); assay: Inhibition of soluble epoxide hydrolase (unknown origin) using PHOME as substrate at 100 uM measured for 1 hr by fluorescence assay relative to control
T1 sequence (whole entry): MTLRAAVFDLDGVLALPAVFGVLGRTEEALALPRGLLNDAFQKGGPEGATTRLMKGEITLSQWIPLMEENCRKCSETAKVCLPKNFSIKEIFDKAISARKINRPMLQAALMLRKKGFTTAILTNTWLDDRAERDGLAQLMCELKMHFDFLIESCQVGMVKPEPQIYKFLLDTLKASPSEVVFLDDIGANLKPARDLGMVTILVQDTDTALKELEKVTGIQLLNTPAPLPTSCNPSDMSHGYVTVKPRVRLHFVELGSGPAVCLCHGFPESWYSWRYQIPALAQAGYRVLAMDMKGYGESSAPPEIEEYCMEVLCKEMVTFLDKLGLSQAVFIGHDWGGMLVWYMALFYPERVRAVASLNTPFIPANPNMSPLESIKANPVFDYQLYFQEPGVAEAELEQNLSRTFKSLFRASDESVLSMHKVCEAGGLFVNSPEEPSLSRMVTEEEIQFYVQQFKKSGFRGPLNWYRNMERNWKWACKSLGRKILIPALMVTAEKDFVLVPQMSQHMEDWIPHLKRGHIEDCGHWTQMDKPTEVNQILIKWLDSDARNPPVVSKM
Summary of the method: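 sEH (31.6 ng/mL) mixed with compound in MeOH in 25 mM Bis-Tris-HCl, pH 7.0, with 0.1 mg/mL BSA; 40 μM PHOME substrate (stock added) started the reaction at 37 °C. Fluorescence read at ex 330/em 465 nm for 1 h. Activity (%) taken from the signal change between 0 and 40 min, relative to the uninhibited control. Positive control AUDA.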

[2] = target: T2, Bifunctional epoxide hydrolase 2 (Homo sapiens, UniProt P34913); assay: Inhibition of soluble epoxide hydrolase (unknown origin) using PHOME as substrate measured for 1 hr by fluorescence assay
T2 sequence (P34913 whole entry): T1 sequence (whole entry)

[3] = target: T1, Bifunctional epoxide hydrolase 2 (Homo sapiens); assay: Competitive inhibition of soluble epoxide hydrolase (unknown origin) using PHOME as substrate measured for 1 hr by Lineweaver-Burk plot analysis
[4] = target: T1, Bifunctional epoxide hydrolase 2 (Homo sapiens); assay: Non-competitive inhibition of soluble epoxide hydrolase (unknown origin) using PHOME as substrate measured for 1 hr by Lineweaver-Burk plot analysis
[5] = target: T1, Bifunctional epoxide hydrolase 2 (Homo sapiens); assay: Mixed inhibition of soluble epoxide hydrolase (unknown origin) using PHOME as substrate measured for 1 hr by Lineweaver-Burk plot analysis

Structure (SMILES) | inhibition [1] | pIC50 [2] | inhibition mode [3] | inhibition [4] | inhibition [5]
C[C@@H]1C[C@H]([C@@H](O)C(C)(C)O)O[C@]2(O)[C@H]1[C@@]1(C)CC[C@@]34C[C@@]35CC[C@H](O[C@@H]3OC[C@@H](O)[C@H](O)[C@H]3O)C(C)(C)[C@@H]5CC=C4[C@]1(C)[C@H]2O | 84.8% | 4.97 | Active |  | 
C[C@@H]1CC(=O)[C@H](O)[C@]2(O)[C@H]1[C@@]1(C)CC[C@@]34C[C@@]35CC[C@H](O[C@@H]3OC[C@@H](O)[C@H](O)[C@H]3O)C(C)(C)[C@@H]5CC=C4[C@]1(C)[C@H]2O | 69.6% | 5.07 |  | Active | 
C[C@H]1[C@H]2[C@@H](O[C@@]3(O)[C@@H]1OC(C)(C)[C@H]3O)[C@H](O)[C@@]1(C)[C@@H]3CC[C@H]4C(C)(C)[C@@H](O[C@@H]5OC[C@@H](O)[C@H](O)[C@H]5O)CC[C@@]45C[C@@]35CC[C@]21C | 70.2% | 5.36 | Active |  | 
CC(=O)OC(C)(C)[C@H]1O[C@@]23O[C@@H]1C[C@@H](C)[C@@H]2[C@@]1(C)CC[C@@]24C[C@@]25CC[C@H](O[C@@H]2OC[C@@H](O)[C@H](O)[C@H]2O)C(C)(C)[C@@H]5CC=C4[C@]1(C)[C@H]3O | 76.7% | 4.62 | Active |  | 
C[C@@H]1C[C@]23OCC(C)(O)[C@H]2O[C@@]2(O3)[C@H]1[C@@]1(C)CC[C@@]34C[C@@]35CC[C@H](O[C@@H]3OC[C@@H](O)[C@H](O)[C@H]3O)C(C)(C)[C@@H]5CC=C4[C@]1(C)[C@H]2O (some centres undefined) | 63.2% | 4.84 |  |  | Active
CC(=O)O[C@H](C[C@@H](C)[C@H]1C(=O)[C@H](O)[C@@]2(C)C3=CC[C@H]4C(C)(C)[C@@H](O[C@@H]5OC[C@@H](O)[C@H](O)[C@H]5O)CC[C@@]45C[C@@]35CC[C@]12C)[C@@H](O)C(C)(C)O | 72.4% | 5.28 |  | Active | 
COC(C)(C)[C@H]1O[C@@]23O[C@@H]1C[C@@H](C)[C@@H]2[C@@]1(C)CC[C@@]24C[C@@]25CC[C@H](O[C@@H]2OC[C@@H](O)[C@H](O)[C@H]2O)C(C)(C)[C@@H]5CC=C4[C@]1(C)[C@H]3O | 75.6% | 6.40 | Active |  | 
C[C@@H]1C[C@H]2O[C@]3(O[C@H]2C(C)(C)O)[C@H]1[C@@]1(C)[C@H](O)C[C@@]24C[C@@]25CC[C@H](O[C@@H]2OC[C@@H](O)[C@H](O)[C@H]2O)C(C)(C)[C@@H]5CC=C4[C@]1(C)[C@H]3O | 61.9% | 4.73 |  | Active | 
CC(=O)O[C@H]1[C@H](O[C@H]2CC[C@]34C[C@]35CC[C@]3(C)[C@H]6[C@H](C)C[C@H]7O[C@@]6(O[C@H]7C(C)(C)O)[C@H](O)[C@@]3(C)C5=CC[C@H]4C2(C)C)OC[C@@H](O)[C@@H]1O | 64.9% | 4.22 |  |  | 
CC(=O)O[C@H]([C@H]1C[C@@H](C)[C@H]2[C@@](O)(O1)[C@H](O)[C@@]1(C)[C@@H]3CC[C@H]4C(C)(C)[C@@H](O[C@@H]5OC[C@@H](O)[C@H](O)[C@H]5O)CC[C@@]45C[C@@]35CC[C@]21C)C(C)(C)O | 66.1% | 6.40 | Active |  | 

From ChEMBL document CHEMBL4190200, “Inhibition Potential of Cycloartane-Type Glycosides from the Roots of Cimicifuga dahurica against Soluble Epoxide Hydrolase” (J Nat Prod, 2017)
